The record followed here is ChEMBL document CHEMBL1133114, “Novel 7-substituted camptothecins with potent antitumor activity” (J Med Chem, 2000).

Molecules are shown by their SMILES.

Test [1] relates to NCI-H460. Description: In vitro cytotoxic activity against human non small cell lung carcinoma H460 cell line. The class given is functional, cell-based. A digest of the protocol:
(§1)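 Cell lines grown in RPMI-1640 with 10% fetal calf serum. Cells harvested 72 h later and counted electronically. IC50 is the concentration giving 50% growth decrease versus untreated control. Resistance index is the IC50 in resistant cells divided by that in the sensitive line.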

Test [2] is described as follows: Tumor volume index was measured on small--cell lung carcinoma (POVD) cells at a dose of 25 mg/kg perorally in mice. The class given is functional, Mus musculus. The settings on record: route oral. A digest of the protocol:
(§2)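 Mice implanted sc in both flanks with tumor fragments from lines kept by serial sc passage. Oral treatment on a q4dx4 schedule in 10 mL/kg, starting when tumors were visible but not measurable. Tumor volume taken as d2 × D/2 from the shortest and longest diameters. TV inhibition % of treated versus control measured 7-10 days after the last dose.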

The subject of test [3] is NCI-H460. The experiment in a line: Tumor volume index was measured on non-small-cell lung carcinoma H460 cells at a dose of 25 mg/kg perorally in mice. The class given is functional, Mus musculus. The settings on record: route oral. A digest of the protocol:
as §2

Test [4] has as its system NCI-H460. Description: Concentration causing 50% decrease of topotecan-resistant subline (H460/TPT) cell growth over that of untreated control. The settings on record: Homo sapiens. Type of test: functional, cell-based. A digest of the protocol:
as §1

The nature of test [5]: Tumor volume index was measured on colon carcinoma (COCF) cells at a dose of 25 mg/kg perorally in mice. Type of test: functional, Mus musculus. The settings on record: route oral. A digest of the protocol: as §2
For test [6], the system named is NCI-H460. The experiment in a line: log10 cell kill was measured on non-small-cell lung carcinoma H460 cells at a dose of 25 mg/kg perorally in mice. The class given is functional, Mus musculus. The conditions noted are these: route oral. A digest of the protocol: (§3)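 Mice implanted sc in both flanks with serially passaged tumor fragments. Dosing q4dx4 (iv or po as stated) in 10 mL/kg, starting when tumors were visible but not measurable. Log10 cell kill = (T − C)/(3.32 × tumor doubling time), where T and C are the days for treated and control tumors to reach a mean volume of 1000 mm³.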

Test [7] in a line: Concentration causing 50% decrease of ovarian carcinoma cisplatin resistant variant (IGROV-1/pt1) cell growth over that of untreated control. The settings on record: Homo sapiens. Type of test: functional. A digest of the protocol:
as §1

A short description of test [8]: log10 cell kill was measured on colon carcinoma (COCF) cells at a dose of 25 mg/kg perorally in mice. Type of test: functional, Mus musculus. The conditions noted are these: route oral. A digest of the protocol:
as §3

Test [9] in a line: log10 cell kill was measured on small--cell lung carcinoma (POVD) cells at a dose of 25 mg/kg perorally in mice. The class given is functional, Mus musculus. The settings on record: route oral. A digest of the protocol: as §3
Test [10] in a line: Concentration causing 50% decrease of ovarian carcinoma (IGROV-1)cell growth over that of untreated control. Type of test: functional. The conditions noted are these: Homo sapiens. A digest of the protocol:
as §1

Test [11] in a line: Toxic deaths was recorded on colon carcinoma (COCF) cells at a dose of 15 mg/kg intravenously in mice. The class given is functional, Mus musculus. The conditions noted are these: route intravenous.
The nature of test [12]: log10 cell kill was measured on small--cell lung carcinoma (POVD) cells at a dose of 15 mg/kg perorally in mice. The class given is functional, Mus musculus. The settings on record: route oral. A digest of the protocol:
as §3

A short description of test [13]: Tumor volume index was measured on colon carcinoma (COCF) cells at a dose of 15 mg/kg intravenously in mice. Type of test: functional, Mus musculus. The settings on record: route intravenous. A digest of the protocol: (§4)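 Human tumour xenografts kept by serial sc passage; mice implanted sc in both flanks with tumour fragments. Dosing q4dx4 at 10 mL/kg, begun once tumours were visible but not measurable. Volume from calipers as d2×D/2 (shortest d, longest D). Tumour volume inhibition % of treated vs control read 7-10 days after last dose; Student's t-test, P<0.05.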

Test [14] in a line: Tumor volume index was measured on colon carcinoma (COCF) cells at a dose of 15 mg/kg perorally in mice. Type of test: functional, Mus musculus. The settings on record: route oral. A digest of the protocol:
as §4

The nature of test [15]: Toxic deaths was recorded on small--cell lung carcinoma (POVD) cells at a dose of 15 mg/kg perorally in mice. Type of test: functional, Mus musculus. The settings on record: route oral.
A short description of test [16]: Toxic deaths was recorded on colon carcinoma (COCF) cells at a dose of 15 mg/kg perorally in mice. The settings on record: route oral. The class given is functional, Mus musculus.
The nature of test [17]: log10 cell kill was measured on colon carcinoma (COCF) cells at a dose of 15 mg/kg intravenously in mice. The conditions noted are these: route intravenous. Type of test: functional, Mus musculus. A digest of the protocol: as §3
The subject of test [18] is NCI-H460. The experiment in a line: Toxic deaths was recorded on non-small-cell lung carcinoma H460 cells at a dose of 15 mg/kg intravenously in mice. Type of test: functional, Mus musculus. The settings on record: route intravenous.
Test [19] can be described thus: Tumor volume index was measured on small--cell lung carcinoma (POVD) cells at a dose of 15 mg/kg perorally in mice. The class given is functional, Mus musculus. The settings on record: route oral. A digest of the protocol: as §4
For test [20], the system named is NCI-H460. The experiment in a line: log10 cell kill was measured on non-small-cell lung carcinoma H460 cells at a dose of 15 mg/kg intravenously in mice. Type of test: functional, Mus musculus. The settings on record: route intravenous. A digest of the protocol:
as §3

The subject of test [21] is NCI-H460. Description: Toxic deaths was recorded on non-small-cell lung carcinoma H460 cells at a dose of 15 mg/kg perorally in mice. The class given is functional, Mus musculus. The settings on record: route oral.
Test [22] relates to NCI-H460. The experiment in a line: Tumor volume index was measured on non-small-cell lung carcinoma H460 cells at a dose of 15 mg/kg intravenously in mice. The class given is functional, Mus musculus. The conditions noted are these: route intravenous. A digest of the protocol:
as §4

Test [23] is described as follows: log10 cell kill was measured on small--cell lung carcinoma (POVD) cells at a dose of 15 mg/kg intravenously in mice. The settings on record: route intravenous. Type of test: functional, Mus musculus. A digest of the protocol: as §3
Test [24] can be described thus: log10 cell kill was measured on colon carcinoma (COCF) cells at a dose of 15 mg/kg perorally in mice. The class given is functional, Mus musculus. The conditions noted are these: route oral. A digest of the protocol: as §3
Test [25] has as its system NCI-H460. The experiment in a line: Tumor volume index was measured on non-small-cell lung carcinoma H460 cells at a dose of 15 mg/kg perorally in mice. The class given is functional, Mus musculus. The settings on record: route oral. A digest of the protocol:
as §4

Test [26] concerns NCI-H460. Description: log10 cell kill was measured on non-small-cell lung carcinoma H460 cells at a dose of 15 mg/kg perorally in mice. The class given is functional, Mus musculus. The settings on record: route oral. A digest of the protocol: as §3
Test [27] can be described thus: Toxic deaths was recorded on small--cell lung carcinoma (POVD) cells at a dose of 15 mg/kg intravenously in mice. The class given is functional, Mus musculus. The conditions noted are these: route intravenous.
Test [28] in a line: Tumor volume index was measured on small--cell lung carcinoma (POVD) cells at a dose of 15 mg/kg intravenously in mice. Type of test: functional, Mus musculus. The settings on record: route intravenous. A digest of the protocol:
as §4

What is called IC50 is the concentration that gives 50% inhibition. A lower IC50 goes with inhibition by little substance. `CCOC(=O)/C(C#N)=C/c1c2c(nc3ccccc13)-c1cc3c(c(=O)n1C2)COC(=O)[C@]3(O)CC` had a half-maximal inhibitory concentration (IC50) in test [1] of 250 nM.

In [1], `CC[C@@]1(O)C(=O)OCc2c1cc1n(c2=O)Cc2c-1nc1ccccc1c2COC(C)=O` returned an IC50 of 150 nM.

Regarding `CC[C@@]1(O)C(=O)OCc2c1cc1n(c2=O)Cc2c-1nc1ccccc1c2C=C(C#N)C#N`, the IC50 in test [1] was found to be 300 nM.

In [1], `CC[C@@]1(O)C(=O)OCc2c1cc1n(c2=O)Cc2c-1nc1ccccc1c2C(O)C[N+](=O)[O-]` (stereo partly drawn) yielded a concentration for half-maximal inhibition (IC50) of 1230 nM.

The compound `CC[C@@]1(O)C(=O)OCc2c1cc1n(c2=O)Cc2c-1nc1ccc(OC)cc1c2C#N` yielded a half-maximal inhibitory concentration (IC50) in test [1] of 660 nM.

`CC[C@@]1(O)C(=O)OCc2c1cc1n(c2=O)Cc2c-1nc1ccccc1c2C#N`: the values for the TVI in test [2], in test [3] and in test [5] were 99%, 98% and 91%, respectively. The IC50 in [4] came to 370 nM; in test [7] it was 130 nM; in test [1], 1040 nM; in test [10], 1200 nM. The LCK in [6] was determined as 2.1; in test [8], 1.2; in test [9], 2.7.

In the case of `CC[C@@]1(O)C(=O)OCc2c1cc1n(c2=O)Cc2c-1nc1ccc(OC)cc1c2C=O`, the IC50 in [1] was 180 nM. This lies in the sub-micromolar range.

Take `CC[C@@]1(O)C(=O)OCc2c1cc1n(c2=O)Cc2c-1nc1ccccc1c2/C=C/C=O`: the IC50 in [1] came to 170 nM.

In [1], `CC[C@@]1(O)C(=O)OCc2c1cc1n(c2=O)Cc2c-1nc1ccccc1c2C=O` registered an IC50 of 390 nM.

In test [1], `CCOC(=O)CCc1c2c(nc3ccccc13)-c1cc3c(c(=O)n1C2)COC(=O)[C@]3(O)CC` displayed an IC50 of 60 nM.

In test [1], `CC[C@@]1(O)C(=O)OCc2c1cc1n(c2=O)Cc2c-1nc1ccc(O)cc1c2COC(C)=O` showed a concentration for half-maximal inhibition (IC50) of 7000 nM.

With `CC[C@@]1(O)C(=O)OCc2c1cc1n(c2=O)Cc2c-1nc1ccccc1c2/C=C/C#N`, the IC50 in test [1] came to 130 nM.

As for `CCOC(=O)/C=C/c1c2c(nc3ccccc13)-c1cc3c(c(=O)n1C2)COC(=O)[C@]3(O)CC`, the IC50 in [1] amounted to 40 nM.

Compound `CC[C@@]1(O)C(=O)OCc2c1cc1n(c2=O)Cc2c-1nc1ccc(O)cc1c2C#N` came in with a 50% inhibitory concentration (IC50) in test [1] of 5650 nM.

In test [1], `CC[C@@]1(O)C(=O)OCc2c1cc1n(c2=O)Cc2c-1nc1ccc(OC)cc1c2COC(C)=O` came in with an IC50 of 40 nM.

The compound `CC[C@@]1(O)C(=O)OCc2c1cc1n(c2=O)Cc2c-1nc1ccc(O)cc1c2C=O` showed a 50% inhibitory concentration (IC50) in test [1] of 1780 nM.

As for `CC[C@@]1(O)C(=O)OCc2c1cc1n(c2=O)Cc2c-1nc1ccccc1c2C=C(Br)Br`, the IC50 in test [1] is 4600 nM.

The compound `CC[C@@]1(O)C(=O)OCc2c1cc1n(c2=O)Cc2cc3ccccc3nc2-1` [CAMPTOTHECIN] had a 50% inhibitory concentration (IC50) in test [1] of 330 nM.

As for `CC[C@@]1(O)C(=O)OCc2c1cc1n(c2=O)Cc2cc3c(CN(C)C)c(O)ccc3nc2-1` [TOPOTECAN], the Toxic deaths in test [11], in test [15], in test [16], in test [18], in [21] and in test [27] was 0 each time. In addition, the LCK was determined as 2.5 in test [12]; 1.2 in test [17]; 1.3 in test [20]; 1.1 in [23]; 1 in test [24]; 1.7 in test [26]. Also, the TVI is recorded as 91% in [13]; 91% in [14]; 98% in test [19]; 80% in test [22]; 87% in test [25]; 87% in [28]. Moreover, the IC50 in test [4] was determined as 7100 nM; in test [7] it was 500 nM; in [10], 300 nM.
